According to ChEMBL document CHEMBL1143585, “Synthesis of some cryptolepine analogues, assessment of their antimalarial and cytotoxic activities, and consideration of their antimalarial mode of action” (J Med Chem, 2005):
Each block holds one molecule with its values, some of them ahead of it.

Legend:
Mus musculus [1] = assay: Mean survival time taken as number of days before illness due to Plasmodium berghei when mice (Mus musculus) treated with 10 mg/kg dose for 4 days; g=mice (Mus musculus) survived the test; type: functional, organism-based; set-up: dose 10 mg/kg
Outline: (§1)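 Peters' 4-day suppressive test in female BALB/c mice (18-20 g), five per group. Each mouse got 1 × 10^7 P. berghei ANKA-infected erythrocytes iv. Drug was given ip in 0.2 mL daily for 4 consecutive days. Survival time was the number of days before signs of malaria illness, compared with untreated infected controls.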

[2] = molecular target: T1, Histidine-rich protein PFHRP-II (Plasmodium falciparum) (UniProt P05227); assay: Antiplasmodial activity as IC50 against Beta-hematin formation; type: functional
T1 sequence (whole entry): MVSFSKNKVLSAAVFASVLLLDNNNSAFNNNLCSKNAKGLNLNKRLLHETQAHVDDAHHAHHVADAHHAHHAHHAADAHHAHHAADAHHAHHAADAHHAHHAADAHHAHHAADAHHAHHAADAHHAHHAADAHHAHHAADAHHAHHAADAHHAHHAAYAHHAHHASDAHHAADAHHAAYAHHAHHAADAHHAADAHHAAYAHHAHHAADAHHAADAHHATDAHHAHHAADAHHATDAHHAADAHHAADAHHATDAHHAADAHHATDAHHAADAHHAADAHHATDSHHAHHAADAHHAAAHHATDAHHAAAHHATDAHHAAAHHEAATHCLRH
Outline: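 β-Hematin inhibition (BHIA) assay: hemin (0.4 µmol/well) in DMSO with compound at 0.25–2 (or 4) molar equivalents to hemin, in triplicate. Final DMSO was 25%. Formation started with 8 M acetate buffer pH 5.0, then 37 °C for 18 h. The centrifuged pellet was dissolved in 0.1 M NaOH and read at 405 nm. BHIA50 is the drug equivalents relative to hemin giving 50% inhibition.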

Mus musculus [3] = species on record: Mus musculus; assay: Mean survival time taken as number of days before illness due to Plasmodium berghei in untreated mice (Mus musculus); type: functional; outline: as §1
Mus musculus [4] = assay: In vivo antimalarial activity of compound against Plasmodium berghei in mice (Mus musculus) at dose of 10 mg/kg treated for 4 days; type: functional
Mus musculus [5] = assay: In vivo antimalarial activity of compound against Plasmodium berghei was determined as suppression of parasitaemia in mice (Mus musculus) at 10 mg/kg treated for 4 days; type: functional
Plasmodium falciparum [6] = assay: […] accumulation into acidic parasitic food vacuole at pH=5.5; type: functional
Plasmodium falciparum [7] = assay: Normalized IC50 as product of antiplasmodial IC50 and vacuolar accumulation IC50; type: functional, organism-based
[8] = Ionization constant for the compound; type: physicochemical
Mus musculus [9] = assay: In vivo antimalarial activity of compound against Plasmodium berghei in mice (Mus musculus) at dose of 6.25 mg/kg treated for 4 days; type: functional
Outline: (§2)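 Peters 4-day suppressive test in female BALB/c mice (18–20 g), five per group. Mice were infected iv with 1 × 10^7 P. berghei ANKA-infected erythrocytes. Drug was given ip daily for four consecutive days. Blood smears were taken on day 5, and % parasitemia suppression was calculated against untreated infected controls. Survival was recorded as days until signs of malaria illness.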

Mus musculus [10] = assay: In vivo antimalarial activity of compound against Plasmodium berghei was determined as suppression of parasitemia in mice (Mus musculus) at 25 mg/kg treated for 4 days; type: functional; outline: as §2
Mus musculus [11] = assay: In vivo antimalarial activity of compound against Plasmodium berghei was determined as suppression of parasitemia in mice (Mus musculus) at 12.5 mg/kg treated for 4 days; type: functional; outline: as §2
Mus musculus [12] = assay: In vivo antimalarial activity of compound against Plasmodium berghei in mice (Mus musculus) at dose of 25 mg/kg treated for 4 days; type: functional; outline: as §2
Mus musculus [13] = assay: Mean survival time taken as number of days before illness due to Plasmodium berghei when mice (Mus musculus) treated with 3.125 mg/kg dose for 4 days; type: functional; outline: as §1
Mus musculus [14] = assay: Mean survival time taken as number of days before illness due to Plasmodium berghei when mice (Mus musculus) treated with 12.5 mg/kg dose for 4 days; type: functional; outline: as §1
Mus musculus [15] = assay: Mean survival time taken as number of days before illness due to Plasmodium berghei when mice (Mus musculus) treated with 6.25 mg/kg dose for 4 days; type: functional; outline: as §1
Mus musculus [16] = assay: In vivo antimalarial activity of compound against Plasmodium berghei in mice (Mus musculus) at dose of 3.125 mg/kg treated for 4 days; type: functional; outline: as §2
Plasmodium falciparum [17] = assay: […] accumulation into acidic parasitic food vacuole (pH=5.5) relative to Cryptolepine; type: functional
Outline: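 Calculated from each compound's spectrophotometric pKa via a pH-trapping equation, assuming food-vacuole pH 5.5 and external pH 7.4. The result is expressed relative to cryptolepine's ratio. pKa came from UV spectra (0.05 mg mL-1) in at least seven buffers of pH 5.8–13.0, plus 0.1 M NaOH and 0.1 M HCl. pKa was taken as the midpoint of the λmax absorbance plot. Two experiments per compound.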

MAC15A [18] = assay: Ratio of cytotoxic to that of antiplasmodial activity was determined; type: functional, Mus musculus
Mus musculus [19] = assay: In vivo antimalarial activity of compound against Plasmodium berghei was determined as suppression of parasitemia in mice (Mus musculus) at 3.125 mg/kg treated for 4 days; type: functional; outline: as §2
Mus musculus [20] = assay: In vivo antimalarial activity of compound against Plasmodium berghei was determined as suppression of parasitemia in mice (Mus musculus) at 6.25 mg/kg treated for 4 days; type: functional; outline: as §2
Mus musculus [21] = assay: Mean survival time taken as number of days before illness due to Plasmodium berghei when mice (Mus musculus) treated with 25 mg/kg dose for 4 days; type: functional; outline: as §1
Mus musculus [22] = assay: In vivo antimalarial activity of compound against Plasmodium berghei in mice (Mus musculus) at dose of 12.5 mg/kg treated for 4 days; type: functional; outline: as §2
MAC15A [23] = assay: Cytotoxicity against MAC15A mouse adenocarcinomas of the colon cells; type: functional, cell-based
Outline: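 MTT assay. MAC15A cells were seeded at 2 × 10^3 per well and attached overnight at 37 °C, 5% CO2. Drugs were dissolved in DMSO and diluted in medium (max 0.1% DMSO), eight wells per concentration, 96 h exposure. MTT (0.5 mg/mL) was then added for 24 h. Formazan was dissolved in DMSO and read at 550 nm. Survival is relative to vehicle control; IC50 from triplicate experiments.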

Plasmodium falciparum [24] = assay: In vitro antiplasmodial activity for Plasmodium falciparum; type: functional, organism-based
Outline: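 P. falciparum K1 ring-stage cultures in human A+ erythrocytes (RPMI 1640, A+ serum, glucose), at 2.5% hematocrit and 1% parasitemia. Two-fold serial dilutions in duplicate, final DMSO ≤0.5%. Incubated 48 h at 37 °C under 93% N2/3% O2/4% CO2. Growth read as parasite lactate dehydrogenase activity (APAD/NBT, 550 nm). IC50 by linear regression; at least three separate determinations.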

Mus musculus [25] = assay: Mean survival time taken as number of days before illness due to Plasmodium berghei when mice (Mus musculus) treated with 20 mg/kg dose for 4 days; c=toxic after the 2nd dose; type: functional, organism-based; set-up: dose 20 mg/kg
Mus musculus [26] = assay: In vivo antimalarial activity of compound against Plasmodium berghei was determined as suppression of parasitaemia in mice (Mus musculus) at 20 mg/kg treated for 4 days; c=toxic after the 2nd dose; type: functional, organism-based; set-up: dose 20 mg/kg
Mus musculus [27] = assay: In vivo antimalarial activity of compound against Plasmodium berghei in mice (Mus musculus) at dose of 20 mg/kg treated for 4 days; c = toxic after 2nd dose; type: functional, organism-based; set-up: dose 20 mg/kg
Mus musculus [28] = species on record: Mus musculus; assay: Mean survival time taken as number of days before illness due to Plasmodium berghei in […] mice (Mus musculus); c=toxic after the 2nd dose; type: functional, organism-based

Structure (SMILES): CCN(CC)CCCC(C)Nc1ccnc2cc(Cl)ccc12.O=P(O)(O)O.O=P(O)(O)O (stereo not drawn) [CHLOROQUINE PHOSPHATE]
Mean survival time (Mus musculus [1]): Mice survived
BHIA50 [2]: 1.44
Mean survival time (Mus musculus [3]): 8.56 days
Parasitemia (Mus musculus [4]): 0%
Suppression of parasitemia (Mus musculus [5]): 100%

Structure (SMILES): C[n+]1c2ccccc2cc2[nH]c3c([N+](=O)[O-])cc([N+](=O)[O-])cc3c21.[Cl-]
BHIA50 [2]: 0.92
Vascular accumulation ratio (Plasmodium falciparum [6]): 0.813
IC50 (Plasmodium falciparum [7]): 6.5 nM
pKa [8]: 6.4

Structure (SMILES): C[n+]1c2ccc(Br)cc2cc2[nH]c3ccc(Br)cc3c21.[Cl-]
Parasitemia (Mus musculus [9]): 7.67%
Suppression of parasitemia (Mus musculus [10]): 91.4%
Suppression of parasitemia (Mus musculus [11]): 75.4%
Parasitemia (Mus musculus [12]): 1.24%
BHIA50 [2]: 1.53
Mean survival time (Mus musculus [13]): 10 days
Vascular accumulation ratio (Plasmodium falciparum [6]): 77.9
Mean survival time (Mus musculus [3]): 10 days
Mean survival time (Mus musculus [14]): 11.8 days
Mean survival time (Mus musculus [15]): 11.6 days
Parasitemia (Mus musculus [16]): 12.1%
Ratio (Plasmodium falciparum [17]): 0.99
Ratio (MAC15A [18]): 123
Suppression of parasitemia (Mus musculus [19]): 15.9%
Suppression of parasitemia (Mus musculus [20]): 46.7%
Mean survival time (Mus musculus [21]): 15 days
Parasitemia (Mus musculus [22]): 3.55%
pKa [8]: 9.1

Structure (SMILES): Cc1ccc2c(c1)cc1[nH]c3ccccc3c1[n+]2C.[Cl-]
IC50 (MAC15A [23]; Mus musculus, MAC15A): 4110 nM
IC50 (Plasmodium falciparum [24]; Plasmodium falciparum): 419 nM
Ratio (MAC15A [18]): 9.81

Structure (SMILES): C[n+]1c2cc(Cl)ccc2cc2[nH]c3ccccc3c21.[Cl-]
IC50 (MAC15A [23]; Mus musculus, MAC15A): 1750 nM
IC50 (Plasmodium falciparum [24]; Plasmodium falciparum): 448 nM
Ratio (MAC15A [18]): 3.9

Structure (SMILES): C[n+]1c2ccccc2cc2[n-]c3ccccc3c21.Cl [CRYPTOLEPINE HYDROCHLORIDE]
Mean survival time (Mus musculus [25]): Toxic after second dose
Suppression of parasitemia (Mus musculus [26]): Toxic after second dose
IC50 (MAC15A [23]; Mus musculus, MAC15A): 3950 nM
IC50 (Plasmodium falciparum [24]; Plasmodium falciparum): 440 nM
Ratio (MAC15A [18]): 8.98
Parasitemia (Mus musculus [27]): Toxic after second dose
Mean survival time (Mus musculus [28]): Toxic after second dose

Structure (SMILES): C[n+]1c2ccccc2cc2[nH]c3cc(Cl)ccc3c21.[Cl-]
IC50 (MAC15A [23]; mac15a): 8150 nM
IC50 (Plasmodium falciparum [24]): > 1000 nM
Ratio (MAC15A [18]): <8.15

Structure (SMILES): C[n+]1c2ccc(Cl)cc2cc2[nH]c3ccc(Br)cc3c21.[Cl-]
Suppression of parasitemia (Mus musculus [10]): 91.85%
IC50 (MAC15A [23]; Mus musculus, MAC15A): 1730 nM
Parasitemia (Mus musculus [12]): 0.97%
Mean survival time (Mus musculus [3]): 11.8 days
IC50 (Plasmodium falciparum [24]; Plasmodium falciparum): 30 nM
Ratio (MAC15A [18]): 57.7
Mean survival time (Mus musculus [21]): 15.4 days

Structure (SMILES): C[n+]1c2ccccc2c(Cl)c2[nH]c3cc(Cl)ccc3c21
BHIA50 [2]: 0.96
Vascular accumulation ratio (Plasmodium falciparum [6]): 37.94
IC50 (Plasmodium falciparum [7]): 12900 nM
pKa [8]: 7.35

IC50 (Plasmodium falciparum [24]; Plasmodium falciparum): 356 nM
Structure (SMILES): C[n+]1c2cc(Cl)c(Cl)cc2cc2[nH]c3ccccc3c21.[Cl-]
IC50 (MAC15A [23]; Mus musculus, MAC15A): 3320 nM
Ratio (MAC15A [18]): 9.33

Structure (SMILES): C[n+]1c2ccc(F)cc2cc2[nH]c3ccc(Br)cc3c21.[Cl-]
IC50 (MAC15A [23]; Mus musculus, MAC15A): 1350 nM
IC50 (Plasmodium falciparum [24]; Plasmodium falciparum): 63 nM
Ratio (MAC15A [18]): 21.4

BHIA50 [2]: 0.63
pKa [8]: 10.2
Structure (SMILES): C[n+]1c2ccc(Br)cc2cc2[nH]c3ccccc3c21
Vascular accumulation ratio (Plasmodium falciparum [6]): 79.3
